Assay results: ChEMBL document CHEMBL3120154, “2-[N-Alkyl(R-phenyl)-aminomethyl]-3-phenyl-7-trifluoromethylquinoxalines as anticancer agents inhibitors of folate enzymes” (Eur J Med Chem, 2014)

Experiments:
[1] = test system: U-251; test: Cytotoxicity against human U251 cells at 10^-4 M after 48 hrs by SRB assay; format: functional; settings: U-251, 48 h, read-out: GI
Outline: (§1)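 Second-stage screen in the 60-cell-line human tumor panel at NCI, over a 5-log range (100, 10, 1, 0.1, 0.01 micromolar). Cells were exposed to drug for 48 h and growth was estimated with a sulforhodamine B protein stain. The value is percent growth inhibition at each concentration.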

[2] = test system: ACHN; test: Cytotoxicity against human ACHN cells at 10^-4 M after 48 hrs by SRB assay; format: functional; settings: read-out: GI
Outline: (§2)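 Run by NCI on its 60-line human tumor cell panel, after a three-cell-line prescreen. Cells were exposed to drug for 48 h over a 5-log range: 100, 10, 1, 0.1 and 0.01 micromolar. Growth was estimated by sulforhodamine B (SRB) protein staining. Percent growth inhibition (I%) was recorded at each concentration relative to untreated control cells.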

[3] = test system: A498; test: Cytotoxicity against human A498 cells at 10^-4 M after 48 hrs by SRB assay; format: functional; settings: A498, 48 h, read-out: GI; outline: as §2
[4] = test system: OVCAR-3; test: Cytotoxicity against human OVCAR3 cells at 10^-4 M after 48 hrs by SRB assay; format: functional; settings: OVCAR-3, 48 h, read-out: GI
Outline: (§3)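 Run in the NCI 60-cell-line screen after a three-line prescreen. Cells got a 48 h drug exposure; viability/growth was estimated with the sulforhodamine B protein assay. Growth inhibition (I%) was recorded at 100, 10, 1, 0.1 and 0.01 micromolar. Percent growth is relative to untreated control cells, and negative values indicate cell kill.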

[5] = test system: RXF 393; test: Cytotoxicity against human RXF393 cells at 10^-4 M after 48 hrs by SRB assay; format: functional; settings: RXF 393, 48 h, read-out: GI; outline: as §1
[6] = test system: HCT-116; test: Cytotoxicity against human HCT116 cells at 10^-4 M after 48 hrs by SRB assay; format: functional; settings: HCT-116, 48 h, read-out: GI; outline: as §2
[7] = test system: K562; test: Cytotoxicity against human K562 cells at 10^-4 M after 48 hrs by SRB assay; format: functional; settings: K562, 48 h, read-out: GI; outline: as §3
[8] = test system: MCF7; test: Cytotoxicity against human MCF7 cells assessed as cell growth at 10^-4 M after 48 hrs by alamar blue assay relative to untreated control; format: functional; settings: MCF7, 48 h, read-out: Activity
Outline: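 Three-cell-line prescreen. Each line was inoculated and preincubated on a microtiter plate, then the agent was added at a single concentration (10^-4 or 10^-5 M) and incubated 48 h. Endpoint was measured with alamar blue, and growth is reported as a percentage of untreated control cells.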

[9] = test system: BT-549; test: Cytotoxicity against human BT549 cells at 10^-4 M after 48 hrs by SRB assay; format: functional; settings: BT-549, 48 h, read-out: GI; outline: as §2
[10] = test system: SNB-75; test: Cytotoxicity against human SNB75 cells at 10^-4 M after 48 hrs by SRB assay; format: functional; settings: SNB-75, 48 h, read-out: GI; outline: as §1
[11] = test system: HCC 2998; test: Cytotoxicity against human HCC2998 cells at 10^-4 M after 48 hrs by SRB assay; format: functional; settings: HCC 2998, 48 h, read-out: GI; outline: as §2
[12] = Cytotoxicity against human UACC257 cells at 10^-4 M after 48 hrs by SRB assay; format: functional; settings: UACC-257, 48 h, read-out: GI; outline: as §1
[13] = test system: RPMI-8226; test: Cytotoxicity against human RPMI8226 cells at 10^-4 M after 48 hrs by SRB assay; format: functional; settings: RPMI-8226, 48 h, read-out: GI; outline: as §1
[14] = test system: SW-620; test: Cytotoxicity against human SW620 cells at 10^-4 M after 48 hrs by SRB assay; format: functional; settings: SW-620, 48 h, read-out: GI; outline: as §1
[15] = test system: MOLT-4; test: Cytotoxicity against human MOLT4 cells at 10^-4 M after 48 hrs by SRB assay; format: functional; settings: MOLT-4, 48 h, read-out: GI; outline: as §3
[16] = test system: DU-145; test: Cytotoxicity against human DU145 cells at 10^-4 M after 48 hrs by SRB assay; format: functional; settings: DU-145, 48 h, read-out: GI; outline: as §2
[17] = test system: MCF7; test: Cytotoxicity against human MCF7 cells at 10^-4 M after 48 hrs by SRB assay; format: functional; settings: MCF7, 48 h, read-out: GI; outline: as §3
[18] = test system: UACC-62; test: Cytotoxicity against human UACC62 cells at 10^-4 M after 48 hrs by SRB assay; format: functional; settings: UACC-62, 48 h, read-out: GI; outline: as §1
[19] = test system: MDA-MB-231; test: Cytotoxicity against human MDA-MB-231 cells at 10^-4 M after 48 hrs by SRB assay; format: functional; settings: MDA-MB-231, 48 h, read-out: GI; outline: as §3
[20] = test system: NCI-H522; test: Cytotoxicity against human NCI-H522 cells at 10^-4 M after 48 hrs by SRB assay; format: functional; settings: NCI-H522, 48 h, read-out: GI; outline: as §3
[21] = Cytotoxicity against human Hs578T cells at 10^-4 M after 48 hrs by SRB assay; format: functional; settings: Hs-578T, read-out: GI; outline: as §2
[22] = test system: SK-MEL-28; test: Cytotoxicity against human SK-MEL-28 cells at 10^-4 M after 48 hrs by SRB assay; format: functional; settings: SK-MEL-28, 48 h, read-out: GI; outline: as §1
[23] = test system: PC-3; test: Cytotoxicity against human PC3 cells at 10^-4 M after 48 hrs by SRB assay; format: functional; settings: PC-3, 48 h, read-out: GI; outline: as §1
[24] = Cytotoxicity against human EKVX cells at 10^-4 M after 48 hrs by SRB assay; format: functional; settings: read-out: GI; outline: as §2
[25] = test system: SF-295; test: Cytotoxicity against human SF295 cells at 10^-4 M after 48 hrs by SRB assay; format: functional; settings: SF-295, 48 h, read-out: GI; outline: as §1
[26] = test system: HOP-62; test: Cytotoxicity against human HOP62 cells at 10^-4 M after 48 hrs by SRB assay; format: functional; settings: HOP-62, 48 h, read-out: GI; outline: as §2
[27] = target: T1, Dihydrofolate reductase (Homo sapiens, UniProt P00374); test: Competitive inhibition of human dihydrofolate reductase by spectrophotometry
T1 sequence (P00374 whole entry): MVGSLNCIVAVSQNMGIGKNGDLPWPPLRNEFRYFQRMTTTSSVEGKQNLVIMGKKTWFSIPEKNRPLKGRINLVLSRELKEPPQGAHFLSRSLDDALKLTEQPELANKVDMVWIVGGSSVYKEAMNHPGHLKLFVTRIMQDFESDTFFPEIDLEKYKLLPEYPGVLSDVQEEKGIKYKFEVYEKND

[28] = test system: SK-MEL-2; test: Cytotoxicity against human SK-MEL-2 cells at 10^-4 M after 48 hrs by SRB assay; format: functional; settings: SK-MEL-2, 48 h, read-out: GI; outline: as §1
[29] = test system: HL-60(TB); test: Cytotoxicity against human HL-60(TB) cells at 10^-4 M after 48 hrs by SRB assay; format: functional; settings: HL-60, 48 h, read-out: GI
Outline: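 NCI 60-human-tumour-cell-line screen run over a 5-log dose range (100, 10, 1, 0.1 and 0.01 µM). Cells were exposed to drug for 48 h. Growth was estimated by sulforhodamine B protein staining. Values are percent growth inhibition at each concentration, relative to untreated control cells.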

[30] = test system: CCRF-CEM; test: Cytotoxicity against human CCRF-CEM cells at 10^-4 M after 48 hrs by SRB assay; format: functional; settings: read-out: GI; outline: as §2
[31] = target: Thymidylate synthase (Homo sapiens, UniProt P04818); test: Competitive inhibition of human thymidylate synthase by spectrophotometry

SMILES | inhibition of growth at 100 µM [1] | inhibition of growth at 100 µM [2] | inhibition of growth at 100 µM [3] | inhibition of growth at 100 µM [4] | inhibition of growth at 100 µM [5] | inhibition of growth at 100 µM [6] | growth at 100 µM [8] | inhibition of growth at 100 µM [9] | inhibition of growth at 100 µM [10] | inhibition of growth at 100 µM [12] | inhibition of growth at 100 µM [13] | inhibition of growth at 100 µM [14] | inhibition of growth at 100 µM [15] | inhibition of growth at 100 µM [16] | inhibition of growth at 100 µM [17] | inhibition of growth at 100 µM [18] | inhibition of growth at 100 µM [19] | inhibition of growth at 100 µM [20] | inhibition of growth at 100 µM [21] | inhibition of growth at 100 µM [22] | also measured
C#CCN(Cc1nc2cc(C(F)(F)F)ccc2nc1-c1ccccc1)c1ccc(OC(F)(F)F)cc1 | 70% | 65% | 87% | 88% | 67% | 99% | 17% | 86% | < 40% | 44% | 88% | 75% | 79% | 75% | 79% | 64% | 81% | 125% | < 40% | < 40% | inhibition of growth at 100 µM [7]: 78%; inhibition of growth at 100 µM [11]: 104%; inhibition of growth at 100 µM [23]: 77%; inhibition of growth at 100 µM [24]: 89%; inhibition of growth at 100 µM [25]: 49%; inhibition of growth at 100 µM [26]: 48%; Ki [27]: 4 µM; inhibition of growth at 100 µM [28]: < 40%
C#CCN(Cc1nc2cc(C(F)(F)F)ccc2nc1-c1ccccc1)c1ccc(F)cc1 | 85% | 89% | 104% | 94% | 89% | 94% | 41% | 77% | 54% | 119% | 117% | 93% | 81% | 82% | 89% | 96% | 129% | 93% | 94% | 71% | inhibition of growth at 100 µM [29]: 92%; inhibition of growth at 100 µM [30]: 94%; inhibition of growth at 100 µM [7]: 89%; Ki [31]: 2.38 µM; inhibition of growth at 100 µM [23]: 92%; inhibition of growth at 100 µM [24]: 120%; inhibition of growth at 100 µM [25]: 68%; Ki [27]: 8 µM
C#CCN(Cc1nc2cc(C(F)(F)F)ccc2nc1-c1ccccc1)c1ccc(F)c(F)c1 | 59% | 56% | 78% | 116% | 103% | 77% | 40% | 67% | < 40% | 146% | 107% | 82% | 82% | 78% | 94% | 73% | 90% | 85% | 70% | < 40% | inhibition of growth at 100 µM [29]: 79%; inhibition of growth at 100 µM [30]: 98%; inhibition of growth at 100 µM [7]: 78%; inhibition of growth at 100 µM [11]: 102%; Ki [31]: 3.56 µM; inhibition of growth at 100 µM [23]: 78%; inhibition of growth at 100 µM [24]: 123%; inhibition of growth at 100 µM [25]: 74%; inhibition of growth at 100 µM [26]: < 40%; Ki [27]: 8 µM
C#CCN(Cc1nc2cc(C(F)(F)F)ccc2nc1-c1ccccc1)c1ccc(C)cc1 | 181% | 193% | 157% | 164% | 137% | 189% | 58% | 104% | 180% | 110% | 44% | 79% | 85% | 40% | 84% | 188% | 163% | 134% | 113% | 200% | inhibition of growth at 100 µM [29]: 105%; inhibition of growth at 100 µM [30]: < 40%; Ki [31]: 0.51 µM; inhibition of growth at 100 µM [23]: 58%; inhibition of growth at 100 µM [24]: 56%; inhibition of growth at 100 µM [25]: 150%; inhibition of growth at 100 µM [26]: 199%; Ki [27]: 6 µM; inhibition of growth at 100 µM [28]: 136%
CCN(Cc1nc2cc(C(F)(F)F)ccc2nc1-c1ccccc1)c1ccc(OC)c(OC)c1 | 198% | 142% | 180% | 194% | 179% | 199% | 1% | 167% | 115% | 192% | 162% | 164% | 122% | 173% | 86% | 195% | 174% | 164% | 162% | 112% | inhibition of growth at 100 µM [29]: 153%; inhibition of growth at 100 µM [30]: 146%; inhibition of growth at 100 µM [7]: 160%; inhibition of growth at 100 µM [11]: 174%; inhibition of growth at 100 µM [23]: 185%; inhibition of growth at 100 µM [24]: 112%; inhibition of growth at 100 µM [25]: 181%; inhibition of growth at 100 µM [26]: 195%; Ki [27]: 4 µM; inhibition of growth at 100 µM [28]: 172%
